RGS4 pot: potentiators or activators of RGS4; HEK293 M3R/inducible RGS4, carbachol calcium flux Fluo4; active compounds read low; B-score at 10 µM; 0.92% of 310,000 active; AID 463111;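 active = B-score of the integrated calcium signal more than 4 SD below the library mean, with starting fluorescence not abnormally high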;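 also: negative B-score means reduced calcium response which marks RGS4 activation or potentiation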
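Also added: carbachol at ECmax as muscarinic agonist stimulus; Assay system: HEK293 cells with stable M3R and inducible RGS4; Timing: overnight RGS4 induction, 30 min dye load 37 °C, 20 min compound RT; Measured by: Fluo4-AM (2 µM) calcium-flux fluorescence, kinetic read.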
MrgX1 ag: agonists of human MrgX1 receptor | Q96LB2 | AID 588627 | 0.44% of 310,000 active | B-score at 10 µM | MrgX1-HEK293 cells, Fluo-4 calcium fluorescence, agonist mode; active compounds read high;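 active = calcium response B-score plate-corrected fluorescence ratio at least 3 library SD, with starting fluorescence B-score inside 5 SD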
Target sequence (Q96LB2 whole entry, looked up): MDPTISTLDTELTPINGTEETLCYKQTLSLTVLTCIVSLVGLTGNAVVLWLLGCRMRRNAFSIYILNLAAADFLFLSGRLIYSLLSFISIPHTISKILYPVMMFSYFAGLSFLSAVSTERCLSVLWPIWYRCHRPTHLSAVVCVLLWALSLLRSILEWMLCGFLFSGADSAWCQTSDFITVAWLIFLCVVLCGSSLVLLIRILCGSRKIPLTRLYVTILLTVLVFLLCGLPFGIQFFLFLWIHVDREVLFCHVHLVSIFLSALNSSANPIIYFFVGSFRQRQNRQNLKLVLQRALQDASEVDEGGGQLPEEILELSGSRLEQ
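Test system: HEK293 cells stably expressing human MrgX1 receptor; Input: fifteen thousand cells per well; Dosing: compound delivered in addition one of three; Schedule: overnight seeding, then 1 h dark dye loading; Technique: Fluo-4 NW calcium fluorescence; Measure: B-scored fluorescence response ratio; Controls: positive and negative controls per plate.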
MrgX1 PAM: allosterically activates human MrgX1 receptor signaling | 0.63% of 310,000 active | B-score at 10 µM | MrgX1-HEK293, Fluo-4 calcium flux, FDSS; active compounds read high | Q96LB2;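 active = plate-corrected calcium response at least 3 library SD above typical, normal starting fluorescence, not activating the receptor alone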;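 also: compound read alongside a low EC10 to EC30 dose of BAM8-22 agonist; peak minus trough fluorescence over baseline measured at the second addition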
MrgX1 antagonist: blocks BAM8-22 activation of human MrgX1 receptor. Q96LB2. MRGX1-HEK293 calcium flux, Fluo-4, BAM8-22 antagonism; active compounds read low. 1.3% of 310,000 active. B-score at 10 µM;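 active = calcium-response B-score plate-corrected more than 3 library SD below zero, starting fluorescence within 5 deviations, no agonist response on first addition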;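 also: peak minus trough fluorescence over baseline after final BAM8-22 challenge near maximal dose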
RGS4 inh: inhibitors of human RGS4; P49798; HEK293 M3R/RGS4 inducible, Fluo-4 calcium flux; active compounds read high; triggered by carbachol at its EC20; B-score at 10 µM; 0.45% of 310,000 active; AID 463165;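 active = B-score, a plate-corrected calcium signal, over three deviations above library mean, with baseline fluorescence within five deviations of library mean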;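 also: RGS4 expression induced by doxycycline in cells with stable M3 receptor; B-score is computed from the integrated fluorescence ratio over baseline after carbachol; higher B-score means a larger calcium signal and so more RGS4 inhibition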
Target sequence (P49798 whole entry, looked up): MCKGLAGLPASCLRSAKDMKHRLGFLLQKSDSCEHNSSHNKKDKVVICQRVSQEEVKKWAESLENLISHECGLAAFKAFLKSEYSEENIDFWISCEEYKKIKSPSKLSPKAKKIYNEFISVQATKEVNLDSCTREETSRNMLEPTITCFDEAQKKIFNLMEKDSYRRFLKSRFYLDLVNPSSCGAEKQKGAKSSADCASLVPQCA
* = called active by the depositor; i = inactive; / = no result shown. Rows were chosen to be rich in hits. Some 3.5% of all compounds tested hit in one or more screens of this group.

SMILES	RGS4 pot	MrgX1 ag	MrgX1 PAM	MrgX1 antagonist	RGS4 inh
COc1ccc(C(=O)N2c3ccccc3C=CC2C#N)cc1 (stereo not given)	-7.4*	i	i	i	i
COc1ccccc1Oc1ccc(S(=O)(=O)N2CCCC2)cc1	i	i	i	-6.1*	i
COc1ccc(C2(c3ccc(OC)cc3)NC(=O)N(CC(=O)Nc3ccc(OC)c(OC)c3)C2=O)cc1	i	i	i	i	i
O=C(NCC(c1cccs1)N1CCOCC1)c1ccc(Cl)c([N+](=O)[O-])c1 (stereo not given)	i	i	i	i	i
COc1ccc(NC(=O)CN2C(=O)/C(=C3\SC(=S)N(C4CCS(=O)(=O)C4)C3=O)c3ccccc32)cc1 (stereo not given)	i	i	11*	i	i
Cc1ccc(/C=N/NC(=O)Cc2cccn2C)s1	i	i	6.5*	i	i
Cc1cc(C(=O)Cn2nc(C(=O)O)c3ccccc3c2=O)c(C)n1CCc1ccc(Cl)cc1	i	i	i	i	i
O=C(O)C(c1ccccc1)N1CCCCC1 (stereo not given)	i	i	i	-4.7*	i
CCOc1ccccc1C(=O)N/N=C/c1coc2ccc(Cl)cc2c1=O	i	i	i	i	i
O=C(O)c1ccccc1C(=O)NCCc1c(C(=O)O)[nH]c2ccc(Cl)cc12	i	i	i	i	i
Nc1nc2ccc([N+](=O)[O-])cc2[nH]1	i	i	i	i	i
CC1=CC(=O)C=C(C)C1=NOc1ccc([N+](=O)[O-])cc1	i	33*	i	i	i
COC(=O)c1[nH]c2cc(C)ccc2c1NC(=O)CN1CCCc2ccccc21	-7.3*	i	i	i	i
Cc1onc(-c2ccccc2Cl)c1C(=O)N1CCCCC1C (stereo not given)	i	i	i	i	i
Cc1ccc(S(=O)(=O)N2CC3CCCC2C3)cc1 (stereo not given)	i	i	i	i	i
COc1ccc(NC(=O)CSc2nnc3n2CCCCC3)cc1	i	i	i	i	i
Cc1ccc(C(=O)N/N=C\c2sccc2C)cn1	i	i	i	-7.8*	i
COC(=O)Cn1c(=NC(=O)c2ccc(Cl)s2)sc2cc(C)ccc21	i	i	i	-5.9*	i
COc1cccc2c1OCC(C(=O)OCc1cccnc1)=C2	i	29*	i	i	i
O=C(NCCS(=O)(=O)N1CCN(c2cccc(Cl)c2)CC1)c1ccco1	i	i	i	i	i
Cc1ccc(NS(=O)(=O)c2cc([N+](=O)[O-])ccc2N/N=C/c2sc(N3CCOCC3)nc2-c2ccccc2)c(C)c1	i	i	i	-9.4*	i
CCc1ccc(N=C2NC(=O)/C(=C/c3cc(OC)c(O)c(OC)c3)S2)cc1	i	i	i	-7.6*	i
Cc1ccc(CSCCNC(=O)CN(c2cccc([N+](=O)[O-])c2)S(C)(=O)=O)cc1	i	i	9.9*	i	i
N#Cc1c(C(F)(F)F)cc(-c2ccco2)nc1SCc1ccncc1	i	i	i	-5.1*	i
Cc1ccc(-n2c(C)cc(/C=C3\NC(=O)NC3=O)c2C)c(C)c1	-7.6*	i	i	i	i
SMILES	RGS4 pot	MrgX1 ag	MrgX1 PAM	MrgX1 antagonist	RGS4 inh
CCOC(=O)C(=CNc1ccc(-c2ccco2)c(Cl)c1)C(=O)OCC	i	i	i	i	i
CN1C2CCC1/C(=C\c1ccccc1F)C(=O)/C2=C/c1ccccc1F	i	i	i	i	i
O=C1c2ccccc2C(=O)C1c1ccc(O)cc1	i	i	i	i	i
CCOCCCNC(=O)c1ccc2c(=O)n(CCCOCC)c(=S)[nH]c2c1	i	i	13*	i	i
Cc1ccc(C(=O)OCC(=O)Nc2sc3c(c2C#N)CCCC3)cc1NC(=O)c1ccco1	-7.5*	i	i	i	i
Cn1ncc(Cl)c1C(=O)N/N=C/c1ccccn1	i	i	i	-9.3*	i
CCOC(=O)C1CCCN(C(=O)c2ccc(S(=O)(=O)N3CCCC3)cc2)C1 (stereo not given)	i	i	i	i	i
Cc1cc(/C=C2/C(=O)N(C)C(=S)N2C)ccc1N1CCCC1	i	i	7.6*	i	i
Cc1cc(C)c2nc(N3CCC(C(=O)NCCCN4CCCCC4)CC3)sc2c1	-7.9*	i	i	i	i
O=C(NC1CCCCCC1)c1ccc(=O)n(Cc2ccccc2)n1	i	i	i	i	i
COc1ccc(N(CC(=O)N/N=C/c2cc3ccc(OC)cc3nc2Cl)S(=O)(=O)c2ccccc2)cc1	i	i	9.1*	i	i
CCCOc1cccc(-c2cc(C(=O)N/N=C/c3cccnc3)c3ccccc3n2)c1	-8.1*	i	i	i	i
COc1ccc(Cc2nc3ccc(C(=O)N4C[C@@H](C)O[C@@H](C)C4)cc3o2)cc1OC	i	i	i	i	i
CCOC(=O)CSc1cccc2cccnc12	i	i	i	i	i
CCN1C(=O)N(CC)C2C1N(C(C)=O)C(=O)N2C(C)=O (stereo not given)	i	i	i	i	i
CCC1=NN2C(=N)/C(=C\c3ccc(OCCOc4ccc(NC(C)=O)cc4)cc3)C(=O)N=C2S1	i	i	11*	i	i
COc1ccc(Cc2nnc(NC(=O)c3cc(OC)c(OC)c(OC)c3)s2)cc1	i	i	i	i	i
COc1cc(/C=C2\C(=N)N3N=C(C(C)C)SC3=NC2=O)ccc1OCCOc1ccc(NC(C)=O)cc1	i	i	14*	i	i
CCCc1ncc(C(O)c2cccc3ccccc23)n1C (stereo not given)	i	i	i	i	i
O=C(O)CC(CC(=O)NCC(O)c1ccccc1)c1ccccc1 (stereo not given)	i	i	i	i	i
CCNC(=O)CSc1nc2ccccc2c(=O)n1-c1cc(OC)ccc1OC	i	i	i	i	i
CC(=O)Nc1scc(C)c1-c1nc2ccccc2s1	i	i	i	i	i
CC1(C)N=C(N)N=C(N)N1c1ccc(Oc2ccc(Cl)cc2)c(Cl)c1	-7.5*	i	i	i	i
Cc1cc(N2CCCC2)nc(N2C3CCC2CC(O)(c2ccc(F)cc2)C3)n1 (stereo not given)	i	i	8*	i	i

High-throughput results deposited in PubChem by Johns Hopkins Ion Channel Center.
